Among the data in ChEMBL document CHEMBL1799915, “Antitubercular chromones and flavonoids from Pisonia aculeata” (2011) are MIC values, retold here.

Values after ≈ are worked out from the molar mass of the structure shown.

This assay deals with Mycobacterium tuberculosis. Briefly: Antitubercular activity against Mycobacterium tuberculosis H37Rv after 2 weeks by agar plate assay. The class given is functional. The settings on record: 336 h. The procedure, abridged: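 Inoculum from colonies suspended in 7H9 broth, adjusted to McFarland no. 1, then diluted; 33 μL spotted per quadrant. Incubated 35 °C, 10% CO2. MIC = lowest concentration giving complete growth inhibition, read by eye.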
One may read the MIC as the smallest concentration in the dilution series that meets the test's criterion for growth inhibition. A low value points to greater potency. `COc1cc(O)c2c(=O)cc(C)oc2c1` [EUGENIN] showed an MIC of 103 mg/L (≈ 500 µM).

As for `O=c1ccoc2cc3c(c(O)c12)OCO3` [PISONIN D], the MIC is at least 236 mg/L.

For the molecule `Cc1c(O)cc(O)c2c1O[C@H](c1ccccc1O)CC2=O` [PISONIVANONE], the minimum inhibitory concentration (MIC) amounted to 12.5 mg/L (≈ 43.7 µM).

For the molecule `Cc1c(O)c(C)c2c(c1O)C(=O)C[C@@H](c1ccccc1O)O2`, the MIC worked out at 20 mg/L (≈ 66.6 µM).

Turning to `COc1cc(/C=C/C(=O)NC[C@H](O)c2ccc(O)cc2)ccc1O`, inhibition of growth (MIC) required 50 mg/L (≈ 152 µM).

In the case of `COc1c(O)c(C)c2occ(-c3ccccc3O)c(=O)c2c1O` [PISONIANONE], the MIC is at least 175 mg/L.

`CC[C@@H](CO)NCCN[C@@H](CC)CO` [ETHAMBUTOL] showed an MIC of 6.25 mg/L (≈ 30.6 µM).

`COc1cc2occc(=O)c2c(O)c1OC` [PISONIN A]: the MIC is at least 100 mg/L.

As to `COc1c(O)cc2occc(=O)c2c1O` [PISONIN C], the MIC came out at 80 mg/L (≈ 384 µM).

Molecule `Cc1cc(=O)c2c(O)c3c(cc2o1)OCO3` [PISONIN E] displayed an MIC of at least 190 mg/L.

For the molecule `COc1c(O)cc2c(c1O)C(=O)C[C@@H](c1ccccc1)O2` [DIHYDROOROXYLIN A], inhibition of growth (MIC) required 50 mg/L (≈ 175 µM).

As to `Cc1cc(=O)c2c(O)cc(O)cc2o1` [NOREUGENIN], 110 mg/L (≈ 572 µM) was the least that counted as inhibitory (MIC).

`COc1c(O)cc2oc(C)cc(=O)c2c1O` [PISONIN B]: the lowest concentration to inhibit growth (MIC) was 25 mg/L (≈ 113 µM).

The molecule `Cc1c(O)c(C)c2occc(=O)c2c1O` [LEPTORUMOL] displayed an MIC of 82.9 mg/L (≈ 402 µM).
